≈ marks a conversion by molar mass, not a printed value. Calls of active or inactive are those of the source.
Key:
[1] = biological target: TAK1/TAB1 (Homo sapiens, UniProt O43318); experiment: Inhibition of recombinant human full-length His-tagged TAK1-TAB1 fusion protein (437 to 504 residues) expressed in baculovirus expression system using fluorescein-MAP2K1 as substrate preincubated for 30 mins followed by substrate addition and measured after 60 mins in presence of ATP by lanthascreen TR-FRET assay
TAK1/TAB1, sequence (Q15750 whole entry, one chain of several, the tested form may be a part): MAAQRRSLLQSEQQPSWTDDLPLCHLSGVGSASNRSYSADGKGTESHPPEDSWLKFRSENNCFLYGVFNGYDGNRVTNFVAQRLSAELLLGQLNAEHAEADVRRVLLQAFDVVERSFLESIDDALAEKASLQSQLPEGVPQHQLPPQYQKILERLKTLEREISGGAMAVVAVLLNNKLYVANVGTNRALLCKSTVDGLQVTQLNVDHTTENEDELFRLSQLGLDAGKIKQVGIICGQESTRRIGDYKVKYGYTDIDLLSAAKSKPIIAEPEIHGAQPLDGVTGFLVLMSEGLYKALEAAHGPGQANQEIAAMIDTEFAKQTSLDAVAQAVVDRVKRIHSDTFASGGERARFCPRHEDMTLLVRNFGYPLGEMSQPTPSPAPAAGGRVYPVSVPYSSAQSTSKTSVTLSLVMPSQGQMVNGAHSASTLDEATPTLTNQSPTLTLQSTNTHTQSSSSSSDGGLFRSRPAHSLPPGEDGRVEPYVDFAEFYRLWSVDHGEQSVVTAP

[2] = Half life in rat liver S9 fraction at 1 uM measured up to 60 mins in presence of NADPH by LC-MS analysis; type: ADME, subcellular
[3] = test system: HCT-15; experiment: Cytotoxicity against TNFalpha-induced human HCT-15 cells assessed as reduction in cell viability up to 10 uM preincubated for 2 hrs followed by TNFalpha stimulation and measured after 72 hrs by celltiter-glo assay; type: functional, cell-based; settings: dose microM <=10, time 74.0 hrs
[4] = Apparent permeability across apical to basolateral side in human Caco-2 cells at 2 uM after 2 hrs by LC/MS-MS analysis; type: ADME, cell-based
[5] = Half life in human liver S9 fraction at 1 uM measured up to 60 mins in presence of NADPH by LC-MS analysis; type: ADME, subcellular
[6] = Half life in CD-1 mouse liver S9 fraction at 1 uM measured up to 60 mins in presence of NADPH by LC-MS analysis; type: ADME, subcellular
[7] = Aqueous solubility of compound in pH 7.4 PBS buffer measured after 24 hrs by HPLC-UV analysis; type: physicochemical
[8] = Apparent permeability across basolateral to apical side in human Caco-2 cells at 2 uM after 2 hrs by LC/MS-MS analysis; type: ADME, cell-based
[9] = test system: Tyrosine-protein kinase ABL1 (Homo sapiens), P00519 [H396P]; experiment: Inhibition of human ABL1 H396P mutant (S229 to K512 residues) expressed in mammalian expression system at 10 uM by kinomescan method relative to control
In short: (§1)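 Single-concentration screen at 10 μM across a 468-kinase KINOMEscan panel (453 human, 403 wild-type kinases). Binding to each kinase was read out as percent inhibition relative to control, with >65% taken as the inhibition cutoff.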

[10] = biological target: Serine/threonine-protein kinase 32A (Homo sapiens) (UniProt Q8WU08); experiment: Inhibition of wild-type human full-length YANK1 (M1 to L396 residues) expressed in mammalian expression system at 10 uM by Kinomescan method relative to control; in short: as §1
Serine/threonine-protein kinase 32A (Homo sapiens), sequence (Q8WU08 whole entry, the tested form may be a part): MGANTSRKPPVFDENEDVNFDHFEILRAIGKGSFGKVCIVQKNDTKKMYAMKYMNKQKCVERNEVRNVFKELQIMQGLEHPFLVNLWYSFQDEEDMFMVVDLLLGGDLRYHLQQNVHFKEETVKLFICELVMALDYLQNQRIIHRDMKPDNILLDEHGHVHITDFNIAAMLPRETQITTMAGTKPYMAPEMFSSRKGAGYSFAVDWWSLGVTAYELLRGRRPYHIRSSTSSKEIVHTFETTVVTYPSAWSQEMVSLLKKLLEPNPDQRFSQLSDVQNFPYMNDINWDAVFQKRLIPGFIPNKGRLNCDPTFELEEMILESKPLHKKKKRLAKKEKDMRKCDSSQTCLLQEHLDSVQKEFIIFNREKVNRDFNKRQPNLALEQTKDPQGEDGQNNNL

[11] = Efflux ratio of apparent permeability across basolateral to apical side over apical to basolateral side in human Caco-2 cells at 2 uM after 2 hrs by LC/MS-MS analysis; type: ADME, cell-based
[12] = biological target: Activated CDC42 kinase 1 (Homo sapiens) (UniProt Q07912); experiment: Inhibition of wild-type human partial length TNK2 (S159 to D474 residues) expressed in bacterial expression system at 10 uM by Kinomescan method relative to control; in short: as §1
Activated CDC42 kinase 1 (Homo sapiens), sequence (Q07912 whole entry, looked up, the tested form may be a part): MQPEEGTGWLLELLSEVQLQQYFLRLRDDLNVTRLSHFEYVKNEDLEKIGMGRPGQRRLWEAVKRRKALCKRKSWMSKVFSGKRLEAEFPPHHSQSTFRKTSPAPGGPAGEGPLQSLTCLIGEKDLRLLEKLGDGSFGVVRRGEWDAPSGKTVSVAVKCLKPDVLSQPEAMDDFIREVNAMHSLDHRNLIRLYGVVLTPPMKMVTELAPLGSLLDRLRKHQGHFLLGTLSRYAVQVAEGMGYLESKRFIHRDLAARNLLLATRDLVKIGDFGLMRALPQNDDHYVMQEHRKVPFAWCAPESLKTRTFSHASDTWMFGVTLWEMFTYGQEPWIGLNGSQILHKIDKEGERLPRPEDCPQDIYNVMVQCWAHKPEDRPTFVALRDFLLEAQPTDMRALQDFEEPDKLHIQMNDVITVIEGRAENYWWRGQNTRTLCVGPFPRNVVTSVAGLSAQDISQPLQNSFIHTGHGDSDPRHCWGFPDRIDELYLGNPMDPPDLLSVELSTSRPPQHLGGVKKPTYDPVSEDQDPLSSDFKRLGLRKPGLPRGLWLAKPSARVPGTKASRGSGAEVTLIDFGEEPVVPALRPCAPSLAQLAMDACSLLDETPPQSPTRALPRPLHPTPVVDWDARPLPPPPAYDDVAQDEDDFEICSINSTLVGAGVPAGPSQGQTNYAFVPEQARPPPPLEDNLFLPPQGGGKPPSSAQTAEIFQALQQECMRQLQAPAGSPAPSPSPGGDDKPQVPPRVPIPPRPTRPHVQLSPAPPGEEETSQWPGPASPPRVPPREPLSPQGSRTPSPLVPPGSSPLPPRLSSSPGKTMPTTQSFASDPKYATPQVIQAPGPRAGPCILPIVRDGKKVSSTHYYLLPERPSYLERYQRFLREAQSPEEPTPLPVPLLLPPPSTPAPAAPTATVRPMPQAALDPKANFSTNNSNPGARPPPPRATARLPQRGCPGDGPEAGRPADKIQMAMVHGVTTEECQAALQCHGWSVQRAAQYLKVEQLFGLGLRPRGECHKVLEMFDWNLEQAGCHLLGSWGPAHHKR

[13] = biological target: T1, Mitogen-activated protein kinase kinase kinase 7 (Homo sapiens, UniProt O43318); experiment: Binding affinity to wild-type human partial length TAK1 (M1 to Q303 residues) expressed in mammalian expression system by Kinomescan method
T1 sequence (O43318 whole entry): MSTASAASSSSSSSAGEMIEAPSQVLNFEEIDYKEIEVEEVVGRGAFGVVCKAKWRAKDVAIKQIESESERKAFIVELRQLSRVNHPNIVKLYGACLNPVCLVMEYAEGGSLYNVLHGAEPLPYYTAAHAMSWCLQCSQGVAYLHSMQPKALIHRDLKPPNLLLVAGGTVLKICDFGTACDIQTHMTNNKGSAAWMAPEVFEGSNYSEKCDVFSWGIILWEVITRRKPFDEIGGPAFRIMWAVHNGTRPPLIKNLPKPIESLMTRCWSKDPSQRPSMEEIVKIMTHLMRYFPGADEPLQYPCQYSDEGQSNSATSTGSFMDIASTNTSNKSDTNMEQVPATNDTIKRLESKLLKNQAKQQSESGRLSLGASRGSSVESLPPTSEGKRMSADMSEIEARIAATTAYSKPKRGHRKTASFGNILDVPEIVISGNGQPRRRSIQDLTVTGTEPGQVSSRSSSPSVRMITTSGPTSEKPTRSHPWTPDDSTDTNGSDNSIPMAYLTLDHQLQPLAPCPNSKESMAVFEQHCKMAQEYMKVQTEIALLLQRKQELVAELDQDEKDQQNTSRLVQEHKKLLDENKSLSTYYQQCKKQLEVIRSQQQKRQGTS
In short: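 Dissociation constant for TAK1 binding measured on the KdELECT platform.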

[14] = biological target: Eukaryotic translation initiation factor 2-alpha kinase 1 (Homo sapiens) (UniProt Q9BQI3); experiment: Inhibition of wild-type human partial length EIF2AK1 (Q147 to E603 residues) expressed in mammalian expression system at 10 uM by Kinomescan method relative to control; in short: as §1
Eukaryotic translation initiation factor 2-alpha kinase 1 (Homo sapiens), sequence (Q9BQI3 whole entry, the tested form may be a part): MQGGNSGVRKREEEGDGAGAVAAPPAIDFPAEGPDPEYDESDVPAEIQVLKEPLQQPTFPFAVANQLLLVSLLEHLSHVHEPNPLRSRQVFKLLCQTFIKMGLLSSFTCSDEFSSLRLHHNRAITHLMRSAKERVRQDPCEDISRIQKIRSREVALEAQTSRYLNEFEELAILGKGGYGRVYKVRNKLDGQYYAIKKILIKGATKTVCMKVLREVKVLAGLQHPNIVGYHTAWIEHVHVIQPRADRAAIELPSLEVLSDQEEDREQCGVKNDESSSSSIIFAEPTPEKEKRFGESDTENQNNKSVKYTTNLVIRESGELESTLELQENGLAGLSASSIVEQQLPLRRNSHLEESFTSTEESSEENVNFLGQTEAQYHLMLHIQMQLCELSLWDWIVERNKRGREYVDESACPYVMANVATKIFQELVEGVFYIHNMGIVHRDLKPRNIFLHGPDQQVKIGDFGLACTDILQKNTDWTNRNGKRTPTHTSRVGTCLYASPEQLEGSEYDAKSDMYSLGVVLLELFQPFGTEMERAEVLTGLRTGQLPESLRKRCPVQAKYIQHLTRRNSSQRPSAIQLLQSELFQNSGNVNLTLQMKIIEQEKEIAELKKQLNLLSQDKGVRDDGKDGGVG

Row | Compound | IC50 [1] [µM] | also measured
1 | CNC(=O)[C@@H](C)N(Cc1ccccc1OC(F)F)C(=O)c1c[nH]c(C(=O)N2CCCC2)n1 | 0.3 | 
2 | CNC(=O)[C@@H](C)N(Cc1ccccc1OC(F)F)C(=O)c1c[nH]c(C(=O)N2Cc3ccc(C(N)=O)cc3C2)n1 | 0.002 | half-life at 1 µM [2]: 19 min; Activity [3]: inactive; Papp A→B at 2 h, 2 µM [4]: 1 nm/s; half-life at 1 µM [5]: 24 min; half-life at 1 µM [6]: 29 min; solubility at 24 h [7]: 5 µM (≈ 2.7 µg/mL); Papp B→A at 2 h, 2 µM [8]: 60 nm/s
3 | CNC(=O)CN(Cc1ccccc1OC(F)F)C(=O)c1c[nH]c(C(=O)N2CCC(OC)C2)n1 (stereo not given) | > 10 | 
4 | CNC(=O)CN(Cc1ccccc1OC(F)F)C(=O)c1c[nH]c(C(=O)N2CCC(c3ccccc3)C2)n1 (stereo not given) | 2.3 | 
5 | Nc1ncc(-c2cnn([C@H]3CC[C@H](O)CC3)c2)c2c(Cl)c(-c3cccc4nnsc34)oc12 | 0.01 | 
6 | CNC(=O)CN(Cc1ccccc1OC(F)F)C(=O)c1c[nH]c(C(=O)N2CCCCC2)n1 | 1.2 | 
7 | CNC(=O)CN(Cc1c(Cl)cccc1OC(F)F)C(=O)c1c[nH]c(C(=O)N2CCCC2)n1 | > 10 | 
8 | CCC(C(=O)NC)N(Cc1ccccc1OC(F)F)C(=O)c1c[nH]c(C(=O)N2CCCC2)n1 (stereo not given) | 1 | 
9 | CNC(=O)C(C(C)C)N(Cc1ccccc1OC(F)F)C(=O)c1c[nH]c(C(=O)N2CCCC2)n1 (stereo not given) | > 10 | 
10 | CNC(=O)CN(Cc1ccccc1OC(F)F)C(=O)c1cc(C(=O)N2CCCC2)n(C)c1 | > 100 | 
11 | CNC(=O)CN(Cc1ccccc1OC(F)F)C(=O)c1cc(C(=O)N2CCCC2)[nH]n1 | 59 | 
12 | CNC(=O)CN(Cc1cccc2[nH]ccc12)C(=O)c1c[nH]c(C(=O)N2CCCC2)c1 | 1.8 | 
13 | CNC(=O)CN(Cc1ccccc1OC(F)F)C(=O)c1c[nH]c(C(=O)N2CC3CCCCC3C2)n1 (stereo not given) | 3.4 | 
14 | CNC(=O)CN(Cc1ccccc1OC(F)F)C(=O)c1c[nH]c(C(=O)N2CCC(C)C2)n1 (stereo not given) | 0.9 | 
15 | CNC(=O)CN(C(=O)c1c[nH]c(C(=O)N2CCCC2)n1)C(C)c1ccccc1OC(F)F (stereo not given) | > 10 | 
16 | CN(Cc1ccccc1OC(F)F)C(=O)c1c[nH]c(C(=O)N2CCCC2)c1 | 3.5 | 
17 | CNC(=O)CN(Cc1ccccc1OC(F)F)C(=O)c1c[nH]c(C(=O)N2CCC(NC(C)=O)C2)n1 (stereo not given) | > 10 | 
18 | CCNC(=O)c1cc(C(=O)N(CC(=O)NC)Cc2ccccc2OC(F)F)c[nH]1 | > 100 | 
19 | CNC(=O)CN(Cc1ccc(OC)cc1OC(F)F)C(=O)c1c[nH]c(C(=O)N2CCCC2)n1 | > 10 | 
20 | CNC(=O)CN(Cc1ccccc1OC(F)F)C(=O)c1c[nH]c(C(=O)N2CCCC2)n1 |  | half-life at 1 µM [2]: > 120 min; inhibition [9]: > 65%; inhibition [10]: > 65%; Papp A→B at 2 h, 2 µM [4]: 10 nm/s; efflux ratio at 2 h, 2 µM [11]: 20; half-life at 1 µM [5]: > 120 min; half-life at 1 µM [6]: > 120 min; solubility at 24 h [7]: 30 µM (≈ 13.1 µg/mL); inhibition [12]: > 65%; Kd [13]: 0.055 µM; Papp B→A at 2 h, 2 µM [8]: 200 nm/s; inhibition [14]: > 65%
21 | CNC(=O)CN(Cc1ccccc1OC(F)F)C(=O)c1c[nH]c(C(=O)N2CCCC2C)n1 (stereo not given) | 5.7 | 
22 | CNC(=O)CN(Cc1cc(Cl)ccc1OC(F)F)C(=O)c1c[nH]c(C(=O)N2CCCC2)n1 | > 10 | 

— ChEMBL document CHEMBL4706727, “Discovery of 2,4-1H-Imidazole Carboxamides as Potent and Selective TAK1 Inhibitors” (ACS Med Chem Lett, 2021)
